# HUVEC prolif 384 – blocks proliferation of human endothelial cells | HUVEC proliferation, CellTiter-Glo luminescence, 72 h; hits give low values | viability, % at 10 µM (by protocol) | 86,000 tested, 1.1% active;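 active means viability at or below 30%; inactive means viability above 30%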;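 further: 100% = median luminescence of DMSO-only cell control wells on each plate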
# HCT116 bCat-KO – beta-catenin-lacking colon tumor cell growth suppression | HCT116 beta-catenin knockout viability, CellTiter-Glo, 60 h; hits give low values | viability, % at 10 µM | 140,000 tested, 1.5% active | AID 818;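 active means viability at or under a set limit, the compound median less 4 SD, cut at about 6% in these data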;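 further: 0% = Hyamine 1622 control at 20 µM and 100% = untreated cell control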
# H69AR inhibit – growth inhibitors of human H69AR lung tumor cells | 85,000 tested, 6% active | H69AR lung tumor viability, ATP luminescence, 72 h; hits give low values | viability, % at 10 µM;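 active means viability at or below 40%; inactive means viability above 40%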;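 further: multidrug resistant small cell line overexpressing MRP-1 efflux transporter; 100% = mean luminescence of untreated control wells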
# Fibroblast inh – blocks proliferation of human lung fibroblasts; AID 719; LL 47 human lung fibroblast viability, ATP luminescence; hits give low values; 85,000 tested, 1.1% active; viability, % at 10 µM;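 active means viability at or below 50% in the single dose screen; inactive means viability above 50%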;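 further: compound exposure lasted 72 h before the ATP readout; 100% = median luminescence of untreated cell-only wells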
#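 Signal: luminescent ATP detection, CellTiter-Glo; assay system: LL 47 human lung fibroblasts; input: 1,150 cells/well; incubation: overnight cell rest, 72 h compound treatment at 37 °C; measure: % viability versus median cells-only luminescence; medium: IMEM growth medium with 15% fetal bovine serum; dosing: compound addition at 0.1% DMSO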
# Calb biofilm kill – kills Candida albicans biofilms; C. albicans biofilm + clotrimazole, Alamar Blue; inhibition, % at 6 µM; 85,000 tested, 0.14% active; AID 834;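 active means inhibition above 20%; inactive means inhibition below 20%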;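 further: preformed 24 hr biofilms exposed to compound for 48 hr; 0% = biofilm without compound and 100% = blank killed by clotrimazole plus chlorhexidine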
# HCT116 PTEN-null – suppresses growth of cells with PTEN deletion; viability, % at 10 µM; 140,000 tested, 1.2% active; AID 827; HCT116 PTEN-null viability, CellTiter-Glo, 60 h; hits give low values;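 active means viability at or below a set limit, 4 SD under the median of all tested compounds, cut at about 3.7% in these data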;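 further: PTEN knockout HCT116 line with beta catenin targeted HCT116 as companion control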
# Numbers without * were called inactive; . = not tested or not shown. The sample as a whole holds a higher share of hits than the screen did.
SMILES,HUVEC prolif 384,HCT116 bCat-KO,H69AR inhibit,Fibroblast inh,Calb biofilm kill,HCT116 PTEN-null
O=C(c1ccc(COc2ccccc2Br)o1)N1N=C(C(F)F)CC1(O)C(F)F (stereo not given),.,99,.,.,.,104
Cc1ccc(NC(=O)CSc2ccc3nnc(CCNC(=O)c4ccccc4)n3n2)c(C)c1,.,99,.,.,.,93
COC(=O)C1CCN(C(=O)c2c(-c3ccccc3Cl)noc2C)CC1,97,96,88,96,4,111
Cc1nc2ccc(NS(=O)(=O)c3c(C)c(C)cc(C)c3C)cc2s1,87,28,16*,96,0,36
OCCN1CCN(Cc2cccc(Oc3ccc(Cl)cc3)c2)CC1,83,50,82,92,4,67
CCOc1ccc(C(Nc2ccc(C)cc2)P2(=O)OCCC(C)O2)cc1 (stereo not given),94,98,91,96,7,97
COC(=O)c1ccccc1NC(=O)CCc1ccccc1,.,98,.,.,.,93
Cc1ccc(C)c(OCC(=O)N/N=C/c2c(C)nn(-c3ccccc3)c2Cl)c1C,.,2.1*,.,.,.,1.8*
CN(C)c1ccc(/C=[N+](\[O-])C2N(c3ccccc3)C(=S)SC2(C)C)cc1 (stereo not given),.,79,.,.,.,78
O=C(NCc1ccco1)c1cccnc1-c1nc2ccccc2s1,105,88,104,97,4,77
COc1ccc(-c2nnc3n2N=C(c2ccccc2)CS3)cc1OC,32,.,54,15*,7,.
Cc1oc(-c2ccccc2)cc1C(=O)Nc1cccc(C(=O)O)c1,82,106,81,103,6,97
O=C(Cn1c(SCC(=O)N2CCc3ccccc32)nc2ccccc21)NC1CCCC1,76,94,29*,103,9,93
CCN(C(=O)CSc1nnc2c3ccccc3n(CC)c2n1)C1CCS(=O)(=O)C1 (stereo not given),.,91,.,.,.,96
Cn1cnnc1Sc1ccc(C(=O)OCC(=O)Nc2ccccc2)cc1[N+](=O)[O-],.,97,.,.,.,94
Cc1ccc2[nH]c(C)c(/C=N/Nc3nc4ccccc4s3)c2c1,42,1.6*,4.6*,63,8,1.1*
O=C(COC(=O)C12CC3CC(CC(C3)C1)C2)Nc1nc2c(F)c(F)c(F)cc2s1,.,80,.,.,.,68
COc1ccc(OC)c(N=C(C)C2=C(O)COC2=O)c1,86,66,22*,89,7,74
COc1cc2nc(SCC(=O)NC3CC3)n(CCC3=CCCCC3)c(=O)c2cc1OC,25*,.,34*,76,2,.
CN1CCN(C(=O)CCc2nc3ccccc3n2-c2ccccc2)CC1,.,95,.,.,.,96
Cc1csc2ncc(C(=O)Nc3ccccc3Cl)c(=O)n12,64,.,29*,82,4,.
Cc1cccc(OCCN2C(=O)C(=O)c3cccc(C)c32)c1,.,43,.,.,.,35
CCOC(=O)c1c(C)oc2c1cc(O)c1ccccc12,91,90,62,101,8,85
CCOc1ccccc1NC1=C(Cl)C(=O)N(c2ccccc2)C1=O,.,98,.,.,.,97
Cc1nc(-c2ccc3c(c2)OCO3)cs1,96,102,90,98,8,98
SMILES,HUVEC prolif 384,HCT116 bCat-KO,H69AR inhibit,Fibroblast inh,Calb biofilm kill,HCT116 PTEN-null
Cc1[nH]nc2ncc(C(=O)c3ccccc3O)cc12,84,84,88,95,8,79
O=C(CSc1nnc2c(Cl)cc(Cl)cn12)N1CCN(c2ccc(F)cc2)CC1,.,89,.,.,.,87
Cc1c(C(=O)N(C)Cc2ccccc2)oc2ccc(S(=O)(=O)N3CCCC3)cc12,95,68,39*,88,5,72
CCn1ncc([N+](=O)[O-])c1C(=O)Nc1ccc(C(=O)N2CCCCC2)cc1,.,94,.,.,.,88
CCCCNC(=O)/C(C#N)=c1\s/c(=C\c2ccccc2OC(F)F)c(=O)n1CCCOC,.,92,.,.,.,86
COc1cc(-c2nnc3sc(-c4cccs4)nn23)cc(OC)c1OC,80,4.0*,21*,54,-3,3.0*
Cc1cccc(N2CCN(C(=O)c3ccncc3)CC2)c1C,66,33,21*,81,-3,32
Cc1ccc(N=C/C(C(=O)C(F)(F)F)=C(\O)c2ccco2)cc1Cl,.,78,.,.,.,88
O=C(Oc1ccc(Cl)c2cccnc12)N1CCOCC1,.,88,.,.,.,83
CCc1ccc(-c2cc(C(=O)N3N=C(C(F)F)CC3(O)C(F)F)c3ccccc3n2)cc1 (stereo not given),.,7,.,.,.,3.5*
CCOC(=O)/C(=N/Nc1ccccc1)c1csc(Nc2ccccc2)n1,81,15,11*,92,-3,24
CCC(C)c1ccc(NC(=S)NC2CCN(Cc3ccccc3)CC2)cc1 (stereo not given),.,1.9*,.,.,.,1.1*
COc1ccc2cc(C#N)c(N3CCN(Cc4nnnn4CCC(C)C)CC3)nc2c1,86,80,83,98,8,76
O=C(Nn1c(C2CCCCC2)nc2ccccc2c1=O)c1ccc([N+](=O)[O-])cc1,.,89,.,.,.,92
N#Cc1ncc(C(F)(F)F)cc1Sc1ccc(N)cc1,89,79,36*,94,-4,89
COc1ccc(NC(=O)c2cc3c(-c4ccc(OC)c(OC)c4)nn(C)c3s2)cc1OC,54,57,9.7*,78,3,54
CN(NC1CC(=O)N(c2ccccc2)C1=O)c1ccccc1 (stereo not given),.,95,.,.,.,104
CC1=C(C(=O)Nc2cccc(C)n2)C(c2ccc3c(c2)OCO3)C2=C(CC(c3ccco3)CC2=O)N1 (stereo not given),98,87,101,101,7,74
Cc1ccc2[nH]c(-c3ccccc3)cc(=O)c2c1,47,10,33*,61,2,14
COC(=O)c1cc(NC(=O)Nc2cccc(Cl)c2)ccc1Cl,.,3.8*,.,.,.,3.4*
COc1cc2c(C(=O)N3CCN(c4ccccc4)CC3)c(C)oc2cc1Br,87,64,23*,97,2,65
Cc1cccc(C)c1NC1=NC(=S)N(c2ccccc2)C12CCOC(C)(C)C2 (stereo not given),90,30,34*,87,-2,24
c1cc2c3c(cccc3c1)C(N1CCN(C3=Nc4cccc5cccc3c45)CC1)=N2,85,.,7.7*,91,8,.
CCN(c1ccccc1)S(=O)(=O)c1ccc(N)c(OC)c1,55,24,17*,72,4,27
COc1cccc(/C=C/C(=O)c2ccc(C)c([N+](=O)[O-])c2)c1,.,2.7*,.,.,.,2.4*
COc1ccc(CCn2c(-c3ccco3)nc3ccccc3c2=O)cc1OC,68,24,39*,105,-1,26
COC(=O)Cc1c[nH]c2cccc(OCC(O)CN(Cc3ccc([N+](=O)[O-])cc3)C(C)(C)C)c12 (stereo not given),84,38,40*,97,7,36
CCN1C/C(=C\c2cccc([N+](=O)[O-])c2)C(=O)/C(=C/c2cccc([N+](=O)[O-])c2)C1,.,1.6*,.,.,.,1.4*

# Screens from PubChem.
